Activity calls are given as the source filed them. The rule behind the calls is not given here.
Legend:
Protein ENL = target: T1, Protein ENL (Homo sapiens, UniProt Q03111); test: Inhibition of human His-ENL YEATS domain and biotinylated H3K9ac peptide interaction by AlphaScreen assay
T1 sequence (Q03111 whole entry): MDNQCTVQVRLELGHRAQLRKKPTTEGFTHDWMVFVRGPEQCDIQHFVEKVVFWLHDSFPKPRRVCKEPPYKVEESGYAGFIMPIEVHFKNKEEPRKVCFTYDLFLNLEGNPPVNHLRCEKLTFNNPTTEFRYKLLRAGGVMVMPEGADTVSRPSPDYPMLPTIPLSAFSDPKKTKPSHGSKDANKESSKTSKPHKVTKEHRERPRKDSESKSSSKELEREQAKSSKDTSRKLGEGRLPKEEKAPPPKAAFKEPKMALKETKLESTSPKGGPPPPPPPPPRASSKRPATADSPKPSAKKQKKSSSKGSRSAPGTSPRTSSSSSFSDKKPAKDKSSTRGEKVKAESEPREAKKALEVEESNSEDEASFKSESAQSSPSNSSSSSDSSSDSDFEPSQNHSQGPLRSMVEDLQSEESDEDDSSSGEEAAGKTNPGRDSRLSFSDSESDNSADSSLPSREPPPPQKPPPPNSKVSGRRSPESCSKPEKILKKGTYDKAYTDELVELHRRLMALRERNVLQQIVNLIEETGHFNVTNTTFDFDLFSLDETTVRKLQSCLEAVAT

[1] = target: T2, YEATS domain-containing protein 4 (Homo sapiens, UniProt O95619); test: Inhibition of human His-GAS41 YEATS domain and biotinylated H3K27ac peptide interaction at 20 uM by AlphaScreen assay
T2 sequence (O95619 whole entry, the tested form may be a part): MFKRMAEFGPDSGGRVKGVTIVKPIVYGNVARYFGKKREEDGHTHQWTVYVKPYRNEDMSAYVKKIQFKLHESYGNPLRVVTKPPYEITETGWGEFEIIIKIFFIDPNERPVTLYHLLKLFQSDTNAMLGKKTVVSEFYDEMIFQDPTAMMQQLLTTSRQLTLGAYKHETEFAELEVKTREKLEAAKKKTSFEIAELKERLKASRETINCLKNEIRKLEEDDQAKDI

[2] = target: T3, YEATS domain-containing protein 2 (Homo sapiens) (UniProt Q9ULM3); test: Inhibition of human His-YEATS2 YEATS domain and biotinylated […] peptide interaction at 20 uM by AlphaScreen assay
T3 sequence (whole entry): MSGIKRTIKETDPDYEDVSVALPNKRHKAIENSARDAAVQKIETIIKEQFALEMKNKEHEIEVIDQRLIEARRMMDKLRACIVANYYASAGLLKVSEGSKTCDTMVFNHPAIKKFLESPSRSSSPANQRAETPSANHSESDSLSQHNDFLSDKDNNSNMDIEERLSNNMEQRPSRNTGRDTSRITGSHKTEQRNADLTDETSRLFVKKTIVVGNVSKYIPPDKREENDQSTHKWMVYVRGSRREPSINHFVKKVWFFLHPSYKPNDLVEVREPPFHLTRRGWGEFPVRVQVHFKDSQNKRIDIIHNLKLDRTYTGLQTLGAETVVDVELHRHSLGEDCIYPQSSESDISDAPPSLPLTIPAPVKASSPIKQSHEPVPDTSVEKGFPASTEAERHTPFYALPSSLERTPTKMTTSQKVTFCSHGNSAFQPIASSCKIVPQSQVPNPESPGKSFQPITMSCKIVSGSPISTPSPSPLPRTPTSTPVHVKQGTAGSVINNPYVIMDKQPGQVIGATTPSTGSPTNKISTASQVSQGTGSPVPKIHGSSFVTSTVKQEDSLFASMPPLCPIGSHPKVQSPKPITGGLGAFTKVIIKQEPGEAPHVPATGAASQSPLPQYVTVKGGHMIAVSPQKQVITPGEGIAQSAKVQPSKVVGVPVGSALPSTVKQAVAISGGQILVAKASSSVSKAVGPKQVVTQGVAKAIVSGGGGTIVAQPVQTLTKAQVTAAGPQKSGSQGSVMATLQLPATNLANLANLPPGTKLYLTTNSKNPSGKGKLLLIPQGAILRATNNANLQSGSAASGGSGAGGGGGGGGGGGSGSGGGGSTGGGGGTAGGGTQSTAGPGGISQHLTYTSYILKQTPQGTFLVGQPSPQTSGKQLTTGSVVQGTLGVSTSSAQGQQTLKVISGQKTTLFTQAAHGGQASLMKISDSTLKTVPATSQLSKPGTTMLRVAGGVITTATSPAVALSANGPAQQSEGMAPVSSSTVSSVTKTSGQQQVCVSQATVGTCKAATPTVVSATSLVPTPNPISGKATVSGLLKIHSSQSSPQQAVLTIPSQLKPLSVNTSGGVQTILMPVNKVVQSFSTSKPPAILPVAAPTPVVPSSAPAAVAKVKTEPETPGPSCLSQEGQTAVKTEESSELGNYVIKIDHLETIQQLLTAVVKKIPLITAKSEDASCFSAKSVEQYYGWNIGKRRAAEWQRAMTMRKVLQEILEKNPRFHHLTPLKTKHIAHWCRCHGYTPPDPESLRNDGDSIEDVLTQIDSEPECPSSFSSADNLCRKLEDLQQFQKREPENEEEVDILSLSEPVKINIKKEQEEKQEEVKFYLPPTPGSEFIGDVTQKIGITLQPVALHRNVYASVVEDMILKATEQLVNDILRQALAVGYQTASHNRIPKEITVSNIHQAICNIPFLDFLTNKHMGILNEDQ

Protein AF-9 = target: T4, Protein AF-9 (Homo sapiens, UniProt P42568); test: Inhibition of human His-AF9 YEATS domain and biotinylated H3K9ac peptide interaction by AlphaScreen assay
T4 sequence (P42568 whole entry): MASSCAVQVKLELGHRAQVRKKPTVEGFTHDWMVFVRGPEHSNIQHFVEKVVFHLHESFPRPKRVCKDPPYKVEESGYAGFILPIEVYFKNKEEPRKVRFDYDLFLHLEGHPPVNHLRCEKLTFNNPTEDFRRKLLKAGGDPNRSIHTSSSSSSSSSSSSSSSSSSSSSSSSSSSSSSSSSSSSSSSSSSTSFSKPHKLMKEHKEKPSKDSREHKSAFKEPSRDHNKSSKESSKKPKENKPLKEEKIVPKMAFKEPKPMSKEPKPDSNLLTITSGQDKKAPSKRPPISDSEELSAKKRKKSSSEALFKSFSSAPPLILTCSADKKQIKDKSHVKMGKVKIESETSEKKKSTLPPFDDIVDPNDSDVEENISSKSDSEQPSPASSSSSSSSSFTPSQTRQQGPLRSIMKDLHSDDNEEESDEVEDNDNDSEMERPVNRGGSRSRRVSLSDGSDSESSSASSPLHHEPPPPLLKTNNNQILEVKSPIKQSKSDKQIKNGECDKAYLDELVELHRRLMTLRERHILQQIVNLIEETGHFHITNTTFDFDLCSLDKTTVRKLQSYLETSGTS

[3] = target: T5, Protein AF-9 (Homo sapiens) (UniProt P42568); test: Inhibition of human His-AF9 YEATS domain and biotinylated H3K9ac peptide interaction at 20 uM by AlphaScreen assay
T5 sequence (whole entry): T4 sequence (P42568 whole entry)

[4] = target: T2, YEATS domain-containing protein 4; test: Inhibition of human His-GAS41 YEATS domain and biotinylated H3K27ac peptide interaction by AlphaScreen assay
How it was run: (§1)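 His-tagged YEATS domains were expressed in E. coli Rosetta-2 (DE3) pLysS and purified on Ni-NTA. Partners were biotinylated peptide on streptavidin donor and Ni2+-chelate acceptor beads: AF9 30 nM with H3K9ac, GAS41 100 nM with H3K27ac, YEATS2 100 nM with H3K27cr. Peptides at 30 nM, buffer 50 mM HEPES pH 7.4, 100 mM NaCl, 0.1% BSA, 0.05% CHAPS. Thirteen-point 3-fold series from 54 μM to 0.1 nM, 4–6 replicates, signal normalised to no-compound control, four-parameter fit.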

[5] = target: T6, YEATS domain-containing protein 2 (Homo sapiens, UniProt Q9ULM3); test: Inhibition of human His-YEATS2 YEATS domain and biotinylated […] peptide interaction by AlphaScreen assay; how it was run: as §1
T6 sequence (Q9ULM3 whole entry): T3 sequence (whole entry)

[6] = target: T5, Protein AF-9 (Homo sapiens); test: Stabilization of AF9 in human HeLa cells assessed as inhibition of high temperature-induced AF9 protein degradation at 20 uM incubated for 5 hrs by cellular thermal shift assay; format: cell-based
How it was run: (§2)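 Cells (MOLM13, MV4;11 or HeLa) were treated with 20 μM compound or DMSO for 5 h, washed with PBS and resuspended in PBS with protease inhibitors, about 3 million cells per aliquot. Aliquots were heated 3 min at the indicated temperatures, then held 2 min at room temperature. Lysis was by NP40/glycerol/DTT buffer and three freeze-thaw cycles, followed by a 13,000 rpm spin at 4 °C. Soluble ENL, GAS41 or AF9 in supernatants was measured by western blot with β-actin loading control.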

MOLM-13 [7] = test: Growth inhibition of human MOLM13 cells at 5 uM incubated for 3 days by CellTiter-Glo luminescent cell viability assay relative to control; format: functional; conditions: MOLM-13, 72 h, time 3 day, read-out: GI
How it was run: (§3)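 MOLM13 and MV4;11 were grown in RPMI-1640 + 10% FBS, U2OS in DMEM + 10% FBS. Treatment with DMSO or compound for 3 days. Viability read by CellTiter-Glo luminescence and expressed as % of DMSO-treated cells. Mean ± SEM, n = 3.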

MOLM-13 [8] = test: Growth inhibition of human MOLM13 cells incubated for 6 days in presence of JQ1 by CellTiter-Glo luminescent cell viability assay; conditions: MOLM-13, 144 h
MV4-11 = test: Growth inhibition of human MV4-11 cells at 2.5 to 50 uM incubated for 3 days by CellTiter-Glo luminescent cell viability assay relative to control; format: functional, cell-based; conditions: dose 2.5-50 µM, time 3.0 day; how it was run: as §3
[9] = target: T7, Protein ENL (Homo sapiens) (UniProt Q03111); test: Stabilization of ENL in human HeLa cells assessed as inhibition of high temperature-induced ENL protein degradation at 20 uM incubated for 5 hrs by cellular thermal shift assay; format: cell-based; how it was run: as §2
T7 sequence (whole entry): T1 sequence (Q03111 whole entry)

MOLM-13 [10] = test: Growth inhibition of human MOLM-13 cells incubated for 6 days by CellTiter-Glo luminescent cell viability assay; conditions: MOLM-13, 144 h
[11] = target: T7, Protein ENL (Homo sapiens); test: Stabilization of ENL in human MOLM13 cells assessed as inhibition of high temperature-induced ENL protein degradation at 20 uM incubated for 5 hrs by cellular thermal shift assay; format: cell-based; conditions: MOLM-13; how it was run: as §2
U2OS = test: Growth inhibition of ENL-independent human U2OS cells at 50 uM incubated for 3 days by CellTiter-Glo luminescent cell viability assay relative to control; format: functional, cell-based; conditions: time 3.0 day; how it was run: as §3
[12] = target: T7, Protein ENL (Homo sapiens); test: Inhibition of human His-ENL YEATS domain and biotinylated H3K9ac peptide interaction at 5 uM by AlphaScreen assay
[13] = target: YEATS domain-containing protein 4 (GAS41) (Homo sapiens) (UniProt O95619); test: Stabilization of GAS41 in human MV4-11 cells assessed as inhibition of high temperature-induced GAS41 protein degradation at 20 uM incubated for 5 hrs by cellular thermal shift assay
Chain of YEATS domain-containing protein 4 (GAS41) (Homo sapiens) (O95619 whole entry, looked up, the tested form may be a part): as the sequence (O95619 whole entry, the tested form may be a part) above

[14] = target: YEATS domain-containing protein 4 (GAS41) (Homo sapiens) (UniProt O95619); test: Stabilization of GAS41 in human MOLM13 cells assessed as inhibition of high temperature-induced GAS41 protein degradation at 20 uM incubated for 5 hrs by cellular thermal shift assay; conditions: MOLM-13
MOLM-13 [15] = test: Growth inhibition of human MOLM13 cells at 10 uM incubated for 3 days by CellTiter-Glo luminescent cell viability assay relative to control; format: functional; conditions: MOLM-13, 72 h, time 3 day, read-out: GI; how it was run: as §3
[16] = target: T7, Protein ENL (Homo sapiens); test: Stabilization of ENL in human MV4-11 cells assessed as inhibition of high temperature-induced ENL protein degradation at 20 uM incubated for 5 hrs by cellular thermal shift assay; format: cell-based; how it was run: as §2

Row | Structure (SMILES) | IC50 (Protein ENL) [µM] | inhibition [1] | inhibition [2] | inhibition [3] | IC50 [4] [µM] | IC50 [5] [µM] | other results
1 | O=C(NCc1ccc(CN2CCOCC2)cc1)c1ccc2nncn2c1 | 0.891 |  |  |  |  |  | 
2 | O=C(NCc1cccc(CN2CCC2)c1)c1ccc2nncn2c1 | 0.202 |  |  |  |  |  | 
3 | O=C(NCc1ccc(CN2CCC2)cc1)c1ccc2ncnn2c1 | > 5 |  |  |  |  |  | 
4 | O=C(NCc1ccc(CNc2ncc(F)cn2)cc1)c1ccc2nncn2c1 |  | Active | Active | Active | > 54 | > 54 | IC50 (Protein AF-9): 0.729 µM
5 | O=C(NCc1ccc(CNc2nc(F)ccc2F)cc1)c1ccc2nncn2c1 | > 2 |  |  |  |  |  | 
6 | CC(C)C1CCN1Cc1ccc(CNC(=O)c2ccc3nncn3c2)cc1 (configuration not stated) | 0.266 |  |  |  |  |  | 
7 | O=C(NCc1ccc(CN2CCC2)cc1)c1ccc2nncn2c1 |  | Active | Active | Active | > 54 | 18.5 | 
8 | O=C(NCc1ccc(CN2CCC2)cc1)c1ccn2cnnc2c1 | > 5 |  |  |  |  |  | 
9 | CN(C)Cc1ccc(CNC(=O)c2ccc3nncn3c2)cc1 | 0.621 | Active | Active | Active | > 54 | > 54 | Activity [6]: inactive; inhibition of growth at 5 µM (MOLM-13 [7]): 40%; GI50 (MOLM-13 [8]): 1.34 µM; growth inhibition (GI) (MV4-11): Active; Activity [9]: Active; GI50 (MOLM-13 [10]): 3.64 µM; IC50 (Protein AF-9): 4.93 µM; Activity [11]: Active; growth inhibition (GI) (U2OS): inactive; inhibition [12]: Active; Activity [13]: inactive; Activity [14]: inactive; inhibition of growth at 10 µM (MOLM-13 [15]): 80%; Activity [16]: Active

— ChEMBL document CHEMBL4808215, “Discovery of Selective Small-Molecule Inhibitors for the ENL YEATS Domain” (J Med Chem, 2021)
